High-throughput results (PubChem BioAssay)
This is a sample that favours compounds with a hit; in the whole collection about 4.9% have one here.
HSF1 inh: HSF1 inhibition; activity change, negative = inhibition, % at 7.5 µM (by protocol); NIH3T3-HGL HSE-luciferase, MG132-induced, luminescence 8 h; hits give low values; 0.77% of 300,000 active; AID 2098;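 active means more than half of replicate wells show activity change below -50%, luminescence cut by over half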;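 further: luciferase reports HSF-1 transcriptional activity via heat shock element; 0% = median of DMSO wells and -100% = zero luminescence signal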
PHOSPHO1 block: PHOSPHO1 (human) inhibition | 1.1% of 290,000 active | recombinant PHOSPHO1, absorbance phosphatase assay | inhibition, % at 13.3 µM | Q8TCT1; in the data active means inhibition above about 60%
HSF1 activator: increases HSF-1 driven luciferase reporter signal | 1.7% of 300,000 active | AID 504408 | NIH3T3-HGL HSF-1 luciferase reporter, MG132, 8 h; 100% = twice DMSO control signal | activation, % at 9 µM;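 active means mean replicate activation of at least 50% with a set share of replicates each reaching 50%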;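 further: 0% = median of the neutral control wells and 100% = twice that signal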
Lipid droplet: modulators of hepatic lipid droplet formation; AML12 mouse hepatocytes, oleate lipid droplets, BODIPY imaging; inhibition, % at 6.5 µM; 0.4% of 240,000 active; AID 1656;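 active means lipid droplet intensity inhibited by at least 50%, with more than 500 cells counted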
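Assay system: AML12 hepatocytes (mouse); Probe or stimulus: oleic acid at 100 µM to induce lipid droplet formation; Dosing: compound at 6.5 µM only; Schedule: compound with oleate, overnight; Detection: fluorescence imaging, 20x objective, two fields per well; Measure: % inhibition of lipid droplet signal.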
CHT allo act: allosteric activators of human choline transporter CHT; Q9GZV3; B-score at 10 µM; 0.49% of 310,000 active; AID 488977; CHT-expressing cells, membrane potential dye, choline EC20; hits give high values; LV-AA mutant CHT in HEK293 cells;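 active means initial fluorescence not abnormally high and integrated response B-score, plate-corrected, over 3 SD above library mean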
Target sequence (Q9GZV3 whole entry, looked up): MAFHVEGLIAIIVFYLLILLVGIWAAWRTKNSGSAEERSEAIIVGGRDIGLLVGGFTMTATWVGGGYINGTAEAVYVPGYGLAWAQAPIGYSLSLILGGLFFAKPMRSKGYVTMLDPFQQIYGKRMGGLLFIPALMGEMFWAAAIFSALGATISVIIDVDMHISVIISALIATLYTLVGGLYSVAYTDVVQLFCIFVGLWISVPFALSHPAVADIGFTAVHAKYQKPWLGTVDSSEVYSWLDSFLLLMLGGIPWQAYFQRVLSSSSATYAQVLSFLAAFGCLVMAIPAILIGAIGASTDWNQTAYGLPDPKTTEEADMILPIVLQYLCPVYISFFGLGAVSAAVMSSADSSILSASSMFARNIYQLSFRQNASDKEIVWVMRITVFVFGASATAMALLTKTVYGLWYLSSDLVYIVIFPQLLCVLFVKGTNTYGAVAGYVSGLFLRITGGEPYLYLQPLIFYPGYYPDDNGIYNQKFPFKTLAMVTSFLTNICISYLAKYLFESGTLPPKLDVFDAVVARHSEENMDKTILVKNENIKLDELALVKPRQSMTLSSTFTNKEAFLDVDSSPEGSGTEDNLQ
CHT block: human CHT choline transport inhibition. AID 488975. B-score at 10 µM. CHT-expressing cells, membrane potential dye, choline response; hits give low values. 0.86% of 310,000 active;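 active means B-score over 3 SD under the library average, and starting fluorescence ratio not unusually high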;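 further: choline stimulus applied at its EC90 after an EC20 pre-addition; B-score computed on integrated fluorescence ratio after choline addition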
* = called active by the depositor; i = inactive; . = not tested or not shown.

SMILES | HSF1 inh | PHOSPHO1 block | HSF1 activator | Lipid droplet | CHT allo act | CHT block
CCn1c2ccccc2c2cc(NC(=O)CSc3nnc(-c4ccccc4OC)n3N)ccc21 | 1 | 78* | 9 | . | i | i
CCSc1nnc(NC(=O)C(CC)(C(F)(F)F)C(F)(F)F)s1 | 3 | 9 | 1 | 7 | i | -5.2*
O=C(Nc1cc(Cl)cc(Cl)c1)c1cnn2cccnc12 | -3 | -9 | 7 | 6 | i | i
Cc1ccc(NC(=O)c2sc(N)nc2-c2ccc([N+](=O)[O-])cc2)cc1C | 23 | 19 | 42 | -16 | i | i
O=[N+]([O-])c1nn(-c2ccc3c(c2)OCCO3)n(O)c1=NCCCO | -2 | 26 | 4 | . | i | i
COc1cc2sc3ccc(C#Cc4ccc(N)cc4)cc3c(=O)c2cc1OC | 3 | . | -10 | . | i | i
CCC(c1nnc(SCC(=O)N(C)c2ccccc2)n1Cc1ccccc1)N(C)C (configuration not stated) | 3 | 20 | -11 | 21 | i | i
COc1ccc2c(CCNC(=O)Nc3ccccc3)c[nH]c2c1 | 8 | 63* | -6 | -11 | i | i
Cc1ccc(S(=O)(=O)NCCCNS(=O)(=O)c2ccccc2[N+](=O)[O-])cc1 | 3 | 25 | -7 | -1 | i | i
COc1ccc(C)cc1NS(=O)(=O)c1ccc(-c2cnc(C3CC3)o2)cc1 | -37 | 21 | -56 | -182 | i | i
Cc1cccc(C(=O)NC2CCN(CC(=O)Nc3ccc4c(c3)OCO4)CC2)c1 | 7 | 16 | 8 | 4 | i | i
Cc1ccc(N2CC(C(=O)Nc3nnc(SCCN4CCOCC4)s3)CC2=O)cc1 (configuration not stated) | -55* | 14 | -65 | -2 | i | i
C=C(CCC(=O)c1ccccc1)C(=O)c1ccccc1 | 70 | -9 | 103* | -11 | i | i
O=c1c(C(c2ccc(O)cc2)c2c(O)nc3n(c2=O)CCS3)c(O)nc2n1CCS2 | -4 | 40 | -12 | . | i | i
S=c1[nH]ncn1/N=C/c1ccccn1 | -4 | 98* | 10 | -1 | i | i
Cc1cc(C(=O)OCC(N)=O)c(C)n1-c1ccccc1 | 13 | 2 | 42 | 2 | i | i
Cc1ccc(C(=O)O)cc1N1C(=O)c2cccc3c([N+](=O)[O-])ccc(c23)C1=O | -9 | 19 | -10 | 1 | i | -5*
CSc1cccc(NC(=O)C2CCCN(S(=O)(=O)c3ccc(F)cc3)C2)c1 (configuration not stated) | 7 | -10 | 5 | -2 | i | i
O=C(COC(=O)Cn1cnc2ccccc21)Nc1cc2c(cc1Cl)C(=O)c1ccccc1C2=O | 52 | 4 | 74* | 7 | i | i
Cc1ccc(SCCN2CCN(C)CC2)cc1 | 18 | 35 | 58* | 10 | i | i
Cc1cccc(C)c1NC(=O)N1C(C(=O)O)CSC1C(=O)O (configuration not stated) | -88* | -18 | -90 | -2 | i | i
Cc1cccc(C)c1N1CCN(C(=O)Nc2ccc3c(c2)OCCO3)CC1 | -48 | -10 | -51 | . | i | i
CCN(CC)CCNC(=O)c1ccccc1C(=O)c1ncc[nH]1 | 4 | -12 | 3 | -23 | i | i
CCOc1ccc(N=C(C)C2=C(O)c3ccccc3C2=O)cc1 | 27 | 32 | 63* | -11 | i | i
O=c1c(C(c2ccc(O)cc2)c2c(O)nc3n(c2=O)CCCS3)c(O)nc2n1CCCS2 | -11 | 65* | -1 | . | i | i
SMILES | HSF1 inh | PHOSPHO1 block | HSF1 activator | Lipid droplet | CHT allo act | CHT block
CC(=O)Oc1cc2c(C(C)=O)coc2c2ccccc12 | 3 | 0 | 1 | 6 | i | i
CN1CCc2c(sc(/N=C/c3cc(Cl)ccc3O)c2C#N)C1 | -52* | -12 | -60 | 8 | i | i
CCCC(=O)Nc1ccc(Cl)c(NC(=O)c2ccc([N+](=O)[O-])cc2Cl)c1 | -64* | 0 | -73 | 4 | i | i
O=C(c1ccc(N2C(=O)C3CC=C(Cl)CC3C2=O)cc1)N1CCOCC1 (configuration not stated) | -6 | 45 | -1 | -1 | i | i
COC(=O)N(NC(=O)C(O)(c1ccccc1)c1ccccc1)c1ccccc1 | 6 | 12 | -3 | -21 | i | i
COCCn1c(C)cc(C2=NNC(=Nc3ccccc3)SC2)c1C | -40 | 102* | -39 | . | i | i
Cc1ccnc(SCC(=O)c2ccc(Br)cc2)c1C#N | 53 | -1 | 90* | -10 | i | i
Cc1cccc(NC(=O)/C(C#N)=C/c2ccccc2O)n1 | 28 | 32 | 77* | 4 | . | .
CC(C)(O)C#Cc1ccc(C(=O)Nc2ccc3c(c2)OCO3)s1 | 41 | 20 | 60* | -10 | i | i
Oc1ccc(C=Nc2ccc(N3CCOCC3)cc2)c(O)c1 | 1 | -21 | 28 | 0 | i | i
CC1=C(/C=C/C(C)=C/C=C/C(C)=C\C(=O)O)C(C)(C)CCC1 | 2 | . | -19 | . | i | i
Oc1ccc(Br)cc1-c1cc(-c2ccco2)[nH]n1 | 4 | -6 | 0 | 15 | i | i
CCSc1nc(N)c2c3c(sc2n1)CN(C)CC3 | -2 | 46 | -3 | 0 | 6.3* | i
Cc1ccc2ncnc(NCCCN3CCOCC3)c2c1 | -22 | 4 | -44 | -2 | i | i
N#Cc1ccc(Cl)cc1NC(=O)COC(=O)c1ccc(S(=O)(=O)N2CCCC2)cc1 | 11 | 9 | 55* | 0 | i | i
COc1ccc(C2CC(c3ccccc3)=NN2C(=O)c2cccs2)cc1 (configuration not stated) | 51 | 25 | 71* | . | i | i
Cc1cc(NC(=O)CSc2c3c(nc4ccccc24)CCC3)no1 | 57 | 2 | 72* | . | i | i
Cn1/c(=N\NC(=O)c2ccccc2Cl)sc2ccccc21 | 27 | 11 | 19 | 5 | i | i
Brc1ccc2c(c1)C(c1ccc(N3CCOCC3)cc1)=NNC(c1cccs1)=N2 | 20 | 17 | 39 | 21 | i | i
COc1ccc2noc3c2c1C(=O)c1ccccc1-3 | 3 | . | 1 | . | i | i
